Bioassay records (PubChem)
APJ ag: agonists of human APJ apelin receptor | CHO-K1 APJ PathHunter beta-arrestin, luminescence; 0% DMSO wells, 100% apelin | activation, % at 20 µM | 0.11% of 330,000 active | AID 2520;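 active = activation more than six SD over the plate average, tested at 20 µM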;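 note: 0% = DMSO alone and 100% = apelin-13 at 10 nM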
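assay system = CHO-K1 APJ beta-arrestin complementation cell line | input = cell density 1000 per well | dosing = compound 20 µM once, DMSO 1% | timing = compound 90 min 25 °C, reagent 1 h | measured by = luminescence from split beta-galactosidase complementation, Galacton Star/Emerald II substrate | read-out basis = APJ agonist activity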
CCR6 antagonist: blocks CCL20-driven beta-arrestin recruitment at human CCR6 | inhibition, % at 20 µM | P51684 | 0.49% of 340,000 active | CHO-K1 CCR6 PathHunter beta-arrestin, luminescence, CCL20-stimulated;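 active = compounds whose inhibition of the agonist-driven luminescence signal at 20 µM reaches about 50%, limit read from the data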;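 note: cells stimulated with CCL20 at 14 nM final; plate controls were DMSO with CCL20 for no effect and DMSO without agonist for full effect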
CXCR6 inh: CXCR6 (human) receptor inhibition | CHO-K1 PathHunter CXCR6 beta-arrestin, luminescence | inhibition, % at 20 µM | 0.36% of 360,000 active; in the data active = inhibition above about 34%, passing the limit was not always enough;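 note: antagonist mode with CXCL16 agonist at 10 nM final; 0% = 10 nM CXCL16 with DMSO and 100% = unstimulated wells without agonist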
Target sequence (O00574 whole entry, looked up): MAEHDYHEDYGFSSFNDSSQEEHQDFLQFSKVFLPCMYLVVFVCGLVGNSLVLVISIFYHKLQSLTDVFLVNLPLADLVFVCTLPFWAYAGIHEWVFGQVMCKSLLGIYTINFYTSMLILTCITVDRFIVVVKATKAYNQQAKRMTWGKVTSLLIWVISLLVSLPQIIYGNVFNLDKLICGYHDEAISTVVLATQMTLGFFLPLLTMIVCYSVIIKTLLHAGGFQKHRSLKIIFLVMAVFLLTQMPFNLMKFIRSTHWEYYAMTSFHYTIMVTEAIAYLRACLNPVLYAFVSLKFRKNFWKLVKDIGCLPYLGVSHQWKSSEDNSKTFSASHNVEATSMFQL
EBI2 block: EBI2 (human) antagonism; AID 651636; inhibition, % at 5 µM; EBI2 beta-arrestin recruitment, luminescence, 7a,25-OHC stimulated; 0.81% of 360,000 active; P32249; in the data active = inhibition above about 38%;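 note: enzyme fragment complementation signal reports receptor beta-arrestin coupling in cells; 0% = agonist plus DMSO wells and 100% = wells without agonist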
Target sequence (P32249 whole entry, looked up, the tested form may be a part): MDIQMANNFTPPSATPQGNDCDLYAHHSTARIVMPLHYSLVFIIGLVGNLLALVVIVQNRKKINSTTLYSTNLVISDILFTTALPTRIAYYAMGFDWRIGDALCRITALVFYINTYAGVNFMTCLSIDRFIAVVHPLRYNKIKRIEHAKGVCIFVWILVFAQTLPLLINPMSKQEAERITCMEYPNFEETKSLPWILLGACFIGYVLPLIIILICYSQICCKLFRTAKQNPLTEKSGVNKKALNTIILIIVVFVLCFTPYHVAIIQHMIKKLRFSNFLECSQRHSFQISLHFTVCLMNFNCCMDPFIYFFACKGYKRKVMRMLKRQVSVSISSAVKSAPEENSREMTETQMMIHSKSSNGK
APJ antag: antagonists of human APJ apelin receptor; P35414; CHO-K1 APJ beta-arrestin complementation, luminescence; inhibition, % at 20 µM; 0.32% of 330,000 active;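 active = inhibition above about 40% at 20 µM, limit read from the data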;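 note: cells challenged with 10 nM apelin-13 agonist together with compound; plate controls were apelin-13 plus DMSO wells for no effect and DMSO wells lacking apelin-13 for full effect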
TAG inh: reduces triacylglycerol accumulation in H9c2 cells. Nile Red lipid (TAG) fluorescence; cells loaded with 200 µM oleic acid. inhibition, % at 12.5 µM. 0.66% of 230,000 active;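 active = pattern-corrected inhibition of lipid staining of at least 50% with the nuclear-stain viability signal not falling by more than 50%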;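 note: 0% = DMSO wells and 100% = triacsin C control wells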
EBI2 antag conf: EBI2 (human) antagonism, single concentration confirmation; shares compounds with EBI2 block; EBI2 beta-arrestin luminescence, 7a,25-OHC antagonism; inhibition, % at 5 µM; 29% of 2,400 active;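 active = inhibition of at least 50%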
EBI2 ag: counter-screen for EBI2 antagonists: EBI2 agonist activity; shares compounds with EBI2 block; EBI2-expressing cells, agonist mode, luminescence, 60 min; 0% vehicle, 100% 7α,25-dihydroxycholesterol control; activation, % at 5 µM; 2,400 tested, under 10 active;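 active = activation of at least 50%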
bGal counter: beta-galactosidase inhibition counter-screen | purified beta-galactosidase, luminescent Galacton Star, 15 min | shares compounds with EBI2 block | 1% of 2,400 active | inhibition, % at 5 µM;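 active = replicate-average signal at least 3 plate SD below neutral wells, shown as high inhibition, flagging enzyme-inhibiting false positives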;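 note: 0% = DMSO wells with enzyme and 100% = wells lacking enzyme; higher means stronger loss of beta-gal luminescence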
The depositor's hits bear a star; x = no result shown. An excerpt weighted towards active compounds, which were near 1.9% of everything screened.

SMILES | APJ ag | CCR6 antagonist | CXCR6 inh | EBI2 block | APJ antag | TAG inh | EBI2 antag conf | EBI2 ag | bGal counter
CCOC1=C2CN(S(=O)(=O)c3ccc(C)cc3)[C@@H](c3ccc(CC)cc3)C[C@H]2[C@H]2C(=O)N(c3ccccc3)C(=O)[C@H]2C1 | x | x | 1.9 | 7.1 | x | x | x | x | x
O=C(/C=C/c1ccc(Cl)cc1)NC1CC2CCC1C2 (centres undefined) | -2.2 | 20.6 | 2.6 | 62.7* | 1.8 | -8.7 | 23.7 | -0.5 | -8.7
C=CCn1c(N)c(C(=O)OC(C)CC)c2nc3ccccc3nc21 (centres undefined) | x | 19.4 | 12.3 | 7.8 | x | -6.0 | x | x | x
CCOC(=O)C1(C)CCN1C(=O)/C=C/c1ccccc1 (centres undefined) | x | x | -11.8 | -4.0 | x | 8.5 | x | x | x
CCC(CC)CN1CCC(CN2C(=S)NC[C@@H]2CC(C)C)CC1 | x | -6.5 | -6.5 | 3.3 | x | -14.7 | x | x | x
COc1ccc(CCNC(=O)CCc2cn(C)c3ccccc23)c(OC)c1OC | -1.8 | 16.6 | 2.0 | 2.7 | 4.4 | x | x | x | x
CCC/C=N/Nc1nc2ccccc2s1 | -3.2 | -2.9 | 3.2 | -15.4 | -4.6 | -4.1 | x | x | x
COc1ccc(CCC(=O)N2CCN(C3CCCCC3)CC2)cc1 | -4.0 | 3.4 | -2.2 | 45.5* | 4.9 | x | 14.7 | -1.4 | -7.8
CCOc1ccc(NC(=S)N(CCCN2CCOCC2)Cc2cn(C)c3ccccc23)cc1 | -4.3 | 12.0 | 5.4 | 44.1* | 11.7 | x | 10.3 | 0.2 | 6.5
Cc1ccc(C(=O)OCN2C(=O)c3ccccc3C2=O)c(O)c1 | -1.9 | 6.2 | 3.2 | -0.5 | -10.5 | 13.7 | x | x | x
O=C1C=C(Nc2ccc(Cl)cc2)CC(c2ccc(Cl)cc2)C1 (centres undefined) | -3.7 | 18.5 | -6.4 | 80.9* | 17.8 | x | 82.4* | 0.6 | -0.6
FC(F)(F)c1ccc(Oc2ccc3cc(Br)ccc3c2)nc1 | -1.3 | 7.0 | -9.6 | 83.7* | 2.5 | x | 47.6 | 0.9 | 6.7
COc1ccccc1N1CCN(C(=O)c2cc(-c3ccc4c(c3)OCO4)on2)CC1 | -3.6 | -4.8 | -1.5 | 67.1* | -28.8 | x | 46.3 | 0.9 | 3.1
CCOC(=O)N1CCN(C(=O)COc2ccc3ccccc3c2Br)CC1 | 10.1 | -0.8 | -9.9 | 51.6* | 0.7 | -7.4 | 24.3 | -1.3 | -7.3
Cc1cccc(NC(=O)CSc2nc(=O)n(CCCN3CCOCC3)c3c2CCCC3)c1C | x | x | -3.8 | -6.8 | x | -19.0 | x | x | x
COc1ccc(OC)c(/C=C/C(=O)N2CCN(S(=O)(=O)c3cc(C)ccc3C)CC2)c1 | 1.3 | 7.1 | 8.9 | 17.7 | -8.9 | 1.7 | x | x | x
CCN(CC)c1ccc(/C=N/NC(=O)Nc2ccccc2)cc1 | -5.1 | -0.2 | -4.9 | 39.7* | 9.2 | -19.2 | 52.2* | -0.1 | -10.4
CCOC(=O)N1CCN(C(=O)COc2ccccc2Cl)CC1 | -15.3 | -4.8 | -10.2 | 8.1 | 33.3 | 11.0 | x | x | x
O=C(CN1CCN(C(=O)C2CCN(C(=O)/C=C/c3ccccc3)CC2)CC1)Nc1ccccc1Cl | -0.1 | 10.7 | 5.2 | 87.6* | 10.9 | -6.8 | 56.3* | 0.9 | 6.4
COC(=O)c1cc(=O)n(CCc2ccc(OC)cc2)c(=Nc2ccc(F)c(Cl)c2)s1 | -5.2 | 13.7 | 8.4 | 66.1* | 4.7 | 5.1 | 41.3 | -0.8 | 6.6
O=C(c1cc(-c2ccc(Cl)cc2)n[nH]1)N1CCN(C(=O)c2ccco2)CC1 | -2.8 | -4.7 | -6.9 | 42.4* | -5.5 | x | 28.5 | 2.1 | 9.4
Cc1ccc(C)c(N2N=C(C(=O)N(CC(C)C)c3c(N)n(Cc4ccccc4)c(=O)[nH]c3=O)CCC2=O)c1 | -2.3 | 8.6 | 7.9 | -5.0 | 8.5 | x | x | x | x
O=C1CCCC2=C1C1(CCCCC1)N=C(Nc1nc3ccccc3o1)N2 | 4.0 | -26.5 | 2.3 | 47.4* | 15.7 | 13.8 | 40.1 | -1.8 | -21.1
OC(COc1ccc(Cl)cc1)CN1CCC(Cc2ccccc2)CC1 (centres undefined) | -0.6 | 14.7 | -0.8 | 59.9* | 9.3 | x | 34.6 | -1.5 | -9.7
O=C(NNC(=S)Nc1ccc(F)cc1)c1cccc([N+](=O)[O-])c1 | 1.8 | -4.6 | -1.7 | 8.1 | 15.7 | 5.8 | x | x | x
SMILES | APJ ag | CCR6 antagonist | CXCR6 inh | EBI2 block | APJ antag | TAG inh | EBI2 antag conf | EBI2 ag | bGal counter
COc1cccc(NC(=O)Nc2ccc3nc(C)c(C)nc3c2)c1 | 2.4 | 2.5 | 1.4 | 5.5 | 2.8 | 3.6 | x | x | x
COc1ccc(OCCN2CCC(C(=O)NC(c3ccc(F)cc3)c3ncccc3C)CC2)cc1 (centres undefined) | x | x | -3.3 | 45.5* | x | -2.4 | 11.7 | -1.1 | -4.5
Cc1ccc(-c2csc(N3C(=N)SCC3=O)n2)cc1 | -5.5 | 39.2 | x | x | 12.2 | x | x | x | x
Cc1cc(NCc2ccccc2)nc2ccccc12 | -1.1 | 8.1 | -5.9 | 2.7 | 14.4 | x | x | x | x
c1ccc(-c2nc3ccccc3[nH]2)cc1 | -0.5 | 9.9 | -2.5 | -5.6 | -13.1 | -11.5 | x | x | x
O=c1c2ccccc2n(Cc2ccccc2F)c(=O)n1Cc1ccccc1F | -5.5 | 22.0 | 16.5 | 53.6* | 13.6 | -11.7 | 16.9 | 1.1 | 10.9
OCc1ccc(O)c2ncccc12 | -0.9 | 9.9 | -0.8 | -4.1 | -7.9 | x | x | x | x
CSc1nc(-c2ccccc2)nn1C(=O)c1ccccc1 | -6.1 | -10.6 | 0.5 | -2.7 | -2.2 | -7.6 | x | x | x
CC1CC(C)CN(S(=O)(=O)c2ccc(C(=O)N3CCN(c4ccccc4)CC3)cc2)C1 (centres undefined) | 1.5 | -14.6 | 2.6 | 56.8* | 13.4 | x | 27.8 | -0.2 | -10.5
COc1ccc(CN2CCN(C(=O)c3ccc(S(=O)(=O)N4CCCCCC4)cc3)CC2)cc1 | 1.9 | -7.4 | 1.1 | -0.5 | -18.2 | -7.4 | x | x | x
COC(=O)Cc1ccc(NC(=O)c2ccc3c(c2)C(=O)N(Cc2ccco2)C3=O)cc1 | -1.6 | 9.7 | -7.5 | 51.5* | -7.6 | -0.8 | 24.3 | 2.1 | 9.0
CCn1c(=O)cc(C(=O)OC)sc1=Nc1ccc(F)c(F)c1 | -0.8 | 14.2 | 8.5 | 51.2* | 12.7 | 6.6 | 53.3* | 1.6 | 6.1
Cc1ccc(Cn2c(=O)n(Cc3ccco3)c(=O)c3ccccc32)cc1 | -4.0 | 28.7 | 8.7 | 69.0* | -21.9 | 19.0 | 26.1 | 0.9 | 8.7
O=C1C=C(OCCF)CC(c2cccc([N+](=O)[O-])c2)O1 (centres undefined) | x | x | x | -1.4 | x | x | x | x | x
O=C(/C=C/c1ccc(Br)cc1)N1CCN(Cc2ccccc2)CC1 | 3.7 | 5.6 | -4.1 | 96.0* | 9.8 | 9.0 | 85.3* | -0.8 | -6.9
